Reference: ChEMBL document CHEMBL3045217, “Factors affecting the synergy of thiabendazole, sodium bicarbonate, and heat to control postharvest green mold of citrus fruit” (J Agric Food Chem, 2008)

Columns and labels:
Penicillium digitatum [1] = test: Fungicidal activity against Penicillium digitatum infected Valenica oranges assessed as fruit weight loss at 400 mg/L treated for 1 min at 40 degC postharvest at 20 hr after fungal conidial inoculation measured after 14 days of storage at 17 degC in presence of 0.5% SBC (water Rvb = 7.90%); assay type: functional
Penicillium digitatum [2] = test: Fungicidal activity against Penicillium digitatum infected Valenica oranges assessed as fruit weight loss at 400 mg/L treated for 1 min at 40 degC postharvest at 20 hr after fungal conidial inoculation measured after 14 days of storage at 17 degC (water Rvb = 6.24%); assay type: functional
Penicillium digitatum [3] = test: Fungicidal activity against Penicillium digitatum infected Valenica oranges assessed as fruit weight loss at 600 mg/L treated for 1 min at 20 degC postharvest at 20 hr after fungal conidial inoculation measured after 14 days of storage at 17 degC in presence of 1% SBC (water Rvb = 7.65%); assay type: functional
Penicillium digitatum [4] = test: Fungicidal activity against Penicillium digitatum infected Valenica oranges assessed as fruit weight loss at 400 mg/L treated for 1 min at 40 degC postharvest at 20 hr after fungal conidial inoculation measured after 7 days of storage at 17 degC in presence of 2% SBC (water Rvb = 4.70%); assay type: functional
Penicillium digitatum [5] = test: Fungicidal activity against Penicillium digitatum infected Valenica oranges assessed as fruit weight loss at 400 mg/L treated for 1 min at 40 degC postharvest at 20 hr after fungal conidial inoculation measured after 7 days of storage at 17 degC in presence of 0.5% SBC (water Rvb = 4.07%); assay type: functional
Penicillium digitatum [6] = test: Fungicidal activity against TBZ-resistant Penicillium digitatum infected Valencia oranges assessed as postharvest green mold incidence at 400 mg/L treated for 1 min at 40 degC at 20 hr after fungal conidial inoculation measured after 7 days of storage at 20 degC (water Rvb = 90.0%); assay type: functional
Penicillium digitatum [7] = test: (§1) Fungicidal activity against TBZ-sensitive Penicillium digitatum infected Nova mandarins assessed as postharvest green mold incidence at 400 mg/L treated for 1 min at 40 degC at 20 hr after fungal conidial inoculation measured after 5 days of storage at 20 degC in presence of 1% SBC (water Rvb = 93.3%); assay type: functional
Outline: (§2)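 Fruit were surface-disinfected in 1 g/L hypochlorite for 30 s, rinsed, dried, then wounded twice equatorially (2 mm × 2 mm rod). Inoculation was a 1 min dip in P. digitatum conidia, 1 × 10^5 conidia/mL final. Fruit were held 20 h at 20 °C and 90% RH, dipped 1 min (SBC wt/vol), and air-dried. Storage was 20 °C, 90% RH. Decay incidence (% fruit with lesions) was scored at 5 d for mandarins and 7 d for oranges. Three replicates of 40 fruit were used; arcsin-transformed data were compared by LSD, p ≤ 0.05.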

Penicillium digitatum [8] = test: as §1, with “0.5%” for “1%”, “100%)” for “93.3%)”; assay type: functional; outline: as §2
Fruit [9] = test: Drug residues in Citrus sinensis cvs. Valencia late (Valencia oranges) at 400 mg/L treated for 1 min at 40 degC postharvest measured after 20 days of storage at 17 degC in presence of 0.5% SBC by GC analysis; assay type: ADME
Outline: (§3)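 'Valencia' oranges were dipped 1 min in TBZ at 600 mg/L (20 °C, ±0.5, 1 or 2% wt/vol SBC), 400 mg/L (40 °C, ±SBC) or 200 mg/L (50 °C, alone), then air-dried. They were sampled at 0, 10 and 20 days at 17 °C. Peel of five fruit was frozen, and 5 g of homogenate was extracted with ethyl acetate/hexane (1/1) plus NaCl. The extract was dried under N2, taken up in acetone and analysed by GC. Results are mg/kg on a whole-fruit basis.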

Fruit [10] = test: Drug residues in Citrus sinensis cvs. Valencia late (Valencia oranges) at 600 mg/L treated for 1 min at 20 degC postharvest measured after 20 days of storage at 17 degC in presence of 1% SBC by GC analysis; assay type: ADME; outline: as §3
Penicillium digitatum [11] = test: Fungicidal activity against Penicillium digitatum infected Valenica oranges assessed as fruit weight loss at 200 mg/L treated for 1 min at 50 degC postharvest at 20 hr after fungal conidial inoculation measured after 21 days of storage at 17 degC (water Rvb = 8.83%); assay type: functional
Penicillium digitatum [12] = test: (§4) Fungicidal activity against TBZ-sensitive Penicillium digitatum infected Valencia oranges assessed as postharvest green mold incidence at 400 mg/L treated for 1 min at 40 degC at 20 hr after fungal conidial inoculation measured after 7 days of storage at 20 degC in presence of 0.5% SBC (water Rvb = 42.5%); assay type: functional; outline: as §2
Penicillium digitatum [13] = test: as §4, with “TBZ-resistant” for “TBZ-sensitive”, “600” for “400”, “20” for “40”, “2%” for “0.5%”, “40.0%)” for “42.5%)”; assay type: functional
Penicillium digitatum [14] = test: as §1, with “TBZ-resistant” for “TBZ-sensitive”, “600” for “400”, “20” for “40”, “0.5%” for “1%”, “86.7%)” for “93.3%)”; assay type: functional
Fruit [15] = test: Total drug residues in Citrus sinensis cvs. Salustiana (Salustiana oranges) fruit at 600 mg/L treated for 1 min at 20 degC postharvest measured after overnight incubation at 17 degC by GC analysis; assay type: ADME
Outline: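 'Salustiana' oranges were water-washed, dried, dipped, then dried overnight at 17 °C in the dark. Unextracted fruit were used for total residues. Peel from five oranges was frozen at -18 °C. 5 g homogenized peel was extracted with 10 mL ethyl acetate/hexane (1/1) plus 2 g NaCl, shaken 30 min, then 1 mL of organic layer was dried under N2, redissolved in acetone, and run by GC without cleanup. Results are on a whole-fruit basis.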

Fruit [16] = test: Drug residues in Citrus sinensis cvs. Valencia late (Valencia oranges) at 400 mg/L treated for 1 min at 40 degC postharvest measured immediately post-drug treatment in presence of 2% SBC by GC analysis; assay type: ADME; outline: as §3
Penicillium digitatum [17] = test: as §1, with “TBZ-resistant” for “TBZ-sensitive”, “600” for “400”, “20” for “40”, “2%” for “1%”, “61.7%)” for “93.3%)”; assay type: functional
Inner fruit [18] = test: Drug residues in Citrus sinensis cvs. Salustiana (Salustiana oranges) inner fruit at 600 mg/L treated for 3 min at 50 degC postharvest measured after overnight incubation at 17 degC by GC analysis; assay type: ADME; details: 0.05 h
Outline: (§5)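 'Salustiana' oranges were washed with water and air-dried. They were dipped 1 or 3 min in TBZ 600 mg/L at 20 or 50 °C, or 1 min in TBZ 600 mg/L plus 2% SBC at 20 °C, then dried overnight at 17 °C in the dark. Surface residue was taken by water extraction and wax residue by chloroform extraction. Inner residue was measured in fruit after both extractions. Extracts were dried under N2, taken up in acetone and analysed by GC. Values are mg/kg on a whole-fruit basis.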

Inner fruit [19] = test: Drug residues in Citrus sinensis cvs. Salustiana (Salustiana oranges) inner fruit at 600 mg/L treated for 3 min at 20 degC postharvest measured after overnight incubation at 17 degC by GC analysis; assay type: ADME; details: 0.05 h; outline: as §5
Fruit surface = test: Drug residues on Citrus sinensis cvs. Salustiana (Salustiana oranges) fruit surface at 600 mg/L treated for 3 min at 50 degC postharvest measured after overnight incubation at 17 degC by GC analysis; assay type: ADME; details: 0.05 h; outline: as §5
Fruit [20] = test: Drug residues in Citrus sinensis cvs. Valencia late (Valencia oranges) at 200 mg/L treated for 1 min at 50 degC postharvest measured after 20 days of storage at 17 degC by GC analysis; assay type: ADME; outline: as §3

## c1ccc2[nH]c(-c3cscn3)nc2c1 [THIABENDAZOLE]
Penicillium digitatum [1]
  Activity: 8.39%
Penicillium digitatum [2]
  Activity: 6.26%
Penicillium digitatum [3]
  Activity: 8.47%
Penicillium digitatum [4]
  Activity: 4.55%
Penicillium digitatum [5]
  Activity: 4.23%
Penicillium digitatum [6]
  Activity: 55.8%
Penicillium digitatum [7]
  Activity: 5%
Penicillium digitatum [8]
  Activity: 0%
Fruit [9]
  Drug uptake: 0.79 mg/kg
Fruit [10]
  Drug uptake: 1.4 mg/kg
Penicillium digitatum [11]
  Activity: 8.54%
Penicillium digitatum [12]
  Activity: 16.7%
Penicillium digitatum [13]
  Activity: 21.7%
Penicillium digitatum [14]
  Activity: 93.3%
Fruit [15]
  Drug uptake: 1.04 mg/kg
Fruit [16]
  Drug uptake: 0.74 mg/kg
Penicillium digitatum [17]
  Activity: 40%
Inner fruit [18]
  Drug uptake: 0.4 mg/kg
Inner fruit [19]
  Drug uptake: 0.13 mg/kg
Fruit surface
  Drug uptake: 0.69 mg/kg
Fruit [20]
  Drug uptake: 0.38 mg/kg
